According to publication PMC4651821 (Clinical & experimental metastasis, 2015):
Read-outs that look alike come from different tables or passages of the source.

What was measured:
PYK2 = PYK2 (Homo sapiens, UniProt Q14289); assay: Cell-based kinase assay in cell lysates
KDR = KDR (Homo sapiens, UniProt P35968)
MDA-MB-361 breast tumors = assay: Tumor growth inhibition, MDA-MB-361 xenografts in mice; assay type: in vivo, mouse
How it was run: (§1)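 TOV21G or MDA-MB-361 cells were implanted subcutaneously in athymic nude mice and grown to a standardized size (n = 8 per group). Test compound was given daily by gavage at 20–120 mg/kg for 3 weeks. Tumor size was measured and body weight recorded during treatment.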

pFAK [Y397] [1] = molecular target: T1, pFAK [Y397] (Mus musculus, UniProt P34152); assay: pFAK [Y397] ELISA in RIP-Tag2 tumors; assay type: in vivo; settings: 4 h after a single 40-mg/kg dose
T1 sequence (P34152 whole entry, the tested form may be a part): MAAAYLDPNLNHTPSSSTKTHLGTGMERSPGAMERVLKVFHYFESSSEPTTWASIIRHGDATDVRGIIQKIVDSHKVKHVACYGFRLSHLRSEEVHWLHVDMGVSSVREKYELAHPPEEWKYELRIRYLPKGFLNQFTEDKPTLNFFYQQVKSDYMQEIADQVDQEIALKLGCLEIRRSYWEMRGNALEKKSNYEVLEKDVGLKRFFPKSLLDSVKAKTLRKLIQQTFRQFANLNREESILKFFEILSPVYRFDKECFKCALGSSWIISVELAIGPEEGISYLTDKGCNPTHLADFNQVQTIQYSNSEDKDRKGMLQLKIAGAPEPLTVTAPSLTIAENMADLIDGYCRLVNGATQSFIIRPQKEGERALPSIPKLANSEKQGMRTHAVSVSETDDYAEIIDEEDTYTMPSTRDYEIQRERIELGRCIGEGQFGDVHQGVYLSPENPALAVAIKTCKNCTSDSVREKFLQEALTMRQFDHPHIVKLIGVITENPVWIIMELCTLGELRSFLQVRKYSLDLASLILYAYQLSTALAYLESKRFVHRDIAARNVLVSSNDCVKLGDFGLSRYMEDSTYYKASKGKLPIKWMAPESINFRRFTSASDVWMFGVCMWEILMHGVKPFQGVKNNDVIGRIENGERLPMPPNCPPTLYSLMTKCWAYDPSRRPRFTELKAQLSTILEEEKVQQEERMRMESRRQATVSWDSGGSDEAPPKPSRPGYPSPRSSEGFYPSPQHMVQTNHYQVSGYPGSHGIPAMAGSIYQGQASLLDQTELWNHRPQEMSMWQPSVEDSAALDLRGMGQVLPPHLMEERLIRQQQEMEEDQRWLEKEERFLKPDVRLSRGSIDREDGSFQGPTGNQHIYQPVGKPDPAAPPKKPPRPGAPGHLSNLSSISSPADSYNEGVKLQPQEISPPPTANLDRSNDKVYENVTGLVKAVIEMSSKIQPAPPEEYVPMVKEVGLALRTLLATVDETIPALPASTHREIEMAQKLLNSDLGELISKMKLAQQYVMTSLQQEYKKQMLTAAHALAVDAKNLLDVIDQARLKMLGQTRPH
How it was run: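 14-week-old RIP-Tag2 mice received no treatment, one 40 mg/kg dose of test compound, or 20 % Trappsol, 4 or 8 h before sampling. Mice were perfused with PBS, and tumors were removed and frozen. Total FAK and pFAK [Y397] were measured by ELISA, with pancreas of RIP-Tag2-negative littermates as control; n = 4–12 per group.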

Aurora kinase B = Aurora kinase B (Homo sapiens, UniProt Q96GD4)
Chain of Aurora kinase B (Q96GD4 whole entry): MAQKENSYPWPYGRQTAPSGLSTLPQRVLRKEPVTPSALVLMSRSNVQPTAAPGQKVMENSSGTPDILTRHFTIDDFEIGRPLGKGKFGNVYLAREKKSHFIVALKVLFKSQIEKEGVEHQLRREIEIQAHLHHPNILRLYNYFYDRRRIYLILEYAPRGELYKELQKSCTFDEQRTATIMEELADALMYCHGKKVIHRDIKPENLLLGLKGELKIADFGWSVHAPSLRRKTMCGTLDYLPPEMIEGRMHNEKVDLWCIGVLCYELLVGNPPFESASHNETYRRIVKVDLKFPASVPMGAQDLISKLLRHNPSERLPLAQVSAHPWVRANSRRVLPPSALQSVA

TOV21G cells [2] = settings: read-out: EC50 inhibition of proliferation, 3-D culture, 7 days
FAK [3] = molecular target: T2, FAK (Homo sapiens, UniProt Q05397); assay: Cell-based kinase assay in cell lysates
T2 sequence (Q05397 whole entry): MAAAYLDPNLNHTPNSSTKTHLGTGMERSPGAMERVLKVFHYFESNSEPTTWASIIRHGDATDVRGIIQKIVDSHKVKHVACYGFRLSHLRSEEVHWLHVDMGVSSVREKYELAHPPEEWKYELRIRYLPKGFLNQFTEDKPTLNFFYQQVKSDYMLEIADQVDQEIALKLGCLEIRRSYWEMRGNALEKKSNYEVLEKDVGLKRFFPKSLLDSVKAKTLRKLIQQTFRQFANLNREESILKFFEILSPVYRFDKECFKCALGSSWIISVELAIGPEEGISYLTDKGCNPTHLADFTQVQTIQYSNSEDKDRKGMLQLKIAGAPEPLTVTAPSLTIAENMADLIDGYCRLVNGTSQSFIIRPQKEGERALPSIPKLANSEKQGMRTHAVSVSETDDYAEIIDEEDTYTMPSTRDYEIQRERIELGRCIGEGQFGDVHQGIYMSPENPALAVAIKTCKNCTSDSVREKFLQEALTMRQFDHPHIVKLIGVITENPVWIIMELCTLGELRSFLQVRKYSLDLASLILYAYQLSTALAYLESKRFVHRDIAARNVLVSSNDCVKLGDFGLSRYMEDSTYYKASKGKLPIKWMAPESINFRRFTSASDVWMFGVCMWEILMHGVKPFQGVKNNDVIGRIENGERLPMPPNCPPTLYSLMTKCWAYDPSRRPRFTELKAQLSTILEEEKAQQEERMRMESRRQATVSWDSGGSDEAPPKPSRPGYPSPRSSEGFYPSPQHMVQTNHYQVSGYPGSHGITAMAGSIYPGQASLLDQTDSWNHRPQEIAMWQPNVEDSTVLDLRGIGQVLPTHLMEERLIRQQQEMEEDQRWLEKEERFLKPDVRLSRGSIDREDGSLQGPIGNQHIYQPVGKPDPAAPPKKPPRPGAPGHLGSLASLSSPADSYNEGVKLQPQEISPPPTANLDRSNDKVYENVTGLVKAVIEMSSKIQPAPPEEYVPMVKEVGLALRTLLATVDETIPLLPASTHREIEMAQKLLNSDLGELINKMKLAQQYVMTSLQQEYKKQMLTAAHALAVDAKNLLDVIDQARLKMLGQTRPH

[4] = test system: eight human tumor cell lines; settings: read-out: EC50 inhibition of proliferation in 3-D culture
pFAK [Y861] = pFAK [Y861] (Mus musculus, UniProt P34152); assay: pFAK [Y861] immunohistochemistry in RIP-Tag2 liver and tumors; assay type: in vivo; settings: for reduction of pFAK [Y861] staining in liver sinusoids: RIP-Tag2 mice
Chain of pFAK [Y861] (P34152 whole entry, the tested form may be a part): as the sequence (P34152 whole entry, the tested form may be a part) above
How it was run: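 RIP-Tag2 mice got one 20 mg/kg dose of test compound or 20 % Trappsol. pFAK [Y861] immunofluorescence was examined in liver sinusoids and tumors at 6 time points from 1 to 24 h (n = 4 mice per time point). Tissues were perfusion-fixed with 1 % PFA and frozen sections were stained; the time course gave a tissue half-life of inhibition.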

pFAK [Y397] [5] = molecular target: T3, pFAK [Y397] (Homo sapiens, UniProt Q05397); assay: pFAK [Y397] sandwich ELISA in IGROV1 cells; assay type: cell-based; settings: read-out: IC50 of pFAK [Y397] inhibition; IGROV1 ovarian cancer cells in vitro
T3 sequence (Q05397 whole entry): as the sequence (Q05397 whole entry) above

SRC = SRC (Homo sapiens, UniProt P12931); assay: Cell-based kinase assay in cell lysates
FAK [6] = molecular target: T2, FAK; assay: Kinase Profiling System with ADP-Glo Kinase Assay, 192 kinases; assay type: biochemical; settings: OXA-11 concentration of 100 nM
TOV21G tumors [7] = assay: Tumor growth inhibition, TOV21G xenografts in nude mice; assay type: in vivo, mouse
How it was run: as §1

Aurora kinase A = Aurora kinase A (Homo sapiens, UniProt O14965)
FAK [8] = molecular target: T2, FAK; assay: FAK Omnia Kinase Assay; settings: read-out: biochemical IC50 for FAK inhibition
How it was run: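 GST-tagged full-length FAK phosphorylated a sulfonamido-oxine (SOX)-containing peptide substrate, read by chelation-enhanced fluorescence (Omnia). Test compound was run as an 11-point threefold serial dilution at final 0.17–10,000 nM or 0.12–7250 nM, in triplicate. IC50 was derived from the curves.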

[9] = test system: liver metastases of pancreatic neuroendocrine tumors; assay: Liver metastasis in RIP-Tag2 mice; assay type: in vivo, mouse
How it was run: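 RIP-Tag2 transgenic mice (C57BL/6 background) were treated for 3 weeks from age 14 weeks with vehicle (20 % Trappsol daily), test compound 20 mg/kg daily, anti-VEGFR-2 antibody DC101 1 mg ip twice weekly, or both. At 17 weeks, visible liver metastases were scored at autopsy. Micrometastases (≥2 adjacent SV40 T-antigen-positive cells) were counted and sized in two 80-μm liver sections per mouse; n = 19–24 per group.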

[10] = Tolerability in xenograft-bearing athymic nude mice; assay type: in vivo, mouse; settings: 20–120 mg/kg daily for 3 weeks
How it was run: as §1

IGROV1 cells [11] = settings: read-out: EC50 inhibition of proliferation, 3-D culture, 7 days
FAK [12] = molecular target: FAK (Rattus norvegicus, UniProt O35346); assay: Cellular mechanistic FAK inhibition, RMC cell lysates; assay type: cell-based; settings: read-out: OXA-11 IC50 (nM) for FAK, RMC kidney mesangial cells
IGROV1 cells [13] = assay: Apoptosis, caspase 3/7 activity; assay type: cell-based, human; settings: read-out: EC50 promotion of apoptosis, 3-D culture
FAK [14] = assay: Cellular mechanistic FAK inhibition, MDCK cell lysates; assay type: cell-based; settings: read-out: OXA-11 IC50 (nM) for FAK, Dog, MDCK kidney epithelial cells
FAK [15] = molecular target: T2, FAK; assay: Cellular mechanistic FAK inhibition, MDA-MB-361 cell lysates; assay type: cell-based; settings: read-out: OXA-11 IC50 (nM) for FAK, MDA-MB-361 breast adenocarcinoma metastasis cells
pFAK [Y397] [16] = molecular target: T1, pFAK [Y397]; assay: pFAK [Y397] immunohistochemistry in RIP-Tag2 liver and tumors; assay type: in vivo; settings: 2 h after one 20-mg/kg dose
pFAK [Y397] [17] = molecular target: T3, pFAK [Y397]; assay: PK/PD of pFAK [Y397] inhibition in xenograft tumors; assay type: in vivo, mouse
How it was run: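 TOV21G cells were implanted subcutaneously in athymic nude mice and grown to a standardized size. Mice got a single gavage dose of test compound (40–120 mg/kg in 20 % Trappsol) or vehicle. From 2 to 24 h later, tumor pFAK [Y397] was measured by ELISA alongside plasma drug levels. Time points were 4, 8 and 24 h after 80 or 120 mg/kg.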

TOV21G cells [18] = assay: Apoptosis, caspase 3/7 activity; assay type: cell-based, human; settings: read-out: EC50 promotion of apoptosis, 3-D culture
FAK [19] = assay: Cellular mechanistic FAK inhibition, CMMT cell lysates; assay type: cell-based; settings: read-out: OXA-11 IC50 (nM) for FAK, Monkey, CMMT mammary gland epithelial cells
Insulin receptor = Insulin receptor (Homo sapiens, UniProt P06213); assay: Cell-based kinase assay in cell lysates
Chain of Insulin receptor (P06213 763-1382 limits assumed): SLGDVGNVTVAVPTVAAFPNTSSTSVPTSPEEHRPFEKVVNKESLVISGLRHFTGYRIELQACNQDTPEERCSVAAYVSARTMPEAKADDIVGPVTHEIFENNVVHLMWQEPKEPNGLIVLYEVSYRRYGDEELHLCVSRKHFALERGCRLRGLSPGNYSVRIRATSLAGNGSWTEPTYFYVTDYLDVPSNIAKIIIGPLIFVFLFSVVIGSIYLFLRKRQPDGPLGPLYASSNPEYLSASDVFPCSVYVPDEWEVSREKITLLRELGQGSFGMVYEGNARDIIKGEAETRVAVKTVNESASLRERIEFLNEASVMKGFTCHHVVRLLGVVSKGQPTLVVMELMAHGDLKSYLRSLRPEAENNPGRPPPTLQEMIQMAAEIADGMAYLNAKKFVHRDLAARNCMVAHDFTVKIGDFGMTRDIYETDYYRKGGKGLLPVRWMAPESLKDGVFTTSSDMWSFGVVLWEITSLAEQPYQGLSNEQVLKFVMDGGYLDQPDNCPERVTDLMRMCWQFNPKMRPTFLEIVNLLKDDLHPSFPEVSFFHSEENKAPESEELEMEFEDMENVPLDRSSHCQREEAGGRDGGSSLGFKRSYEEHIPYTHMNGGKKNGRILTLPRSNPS
Chain of Insulin receptor (P06213 28-758 partner limits assumed): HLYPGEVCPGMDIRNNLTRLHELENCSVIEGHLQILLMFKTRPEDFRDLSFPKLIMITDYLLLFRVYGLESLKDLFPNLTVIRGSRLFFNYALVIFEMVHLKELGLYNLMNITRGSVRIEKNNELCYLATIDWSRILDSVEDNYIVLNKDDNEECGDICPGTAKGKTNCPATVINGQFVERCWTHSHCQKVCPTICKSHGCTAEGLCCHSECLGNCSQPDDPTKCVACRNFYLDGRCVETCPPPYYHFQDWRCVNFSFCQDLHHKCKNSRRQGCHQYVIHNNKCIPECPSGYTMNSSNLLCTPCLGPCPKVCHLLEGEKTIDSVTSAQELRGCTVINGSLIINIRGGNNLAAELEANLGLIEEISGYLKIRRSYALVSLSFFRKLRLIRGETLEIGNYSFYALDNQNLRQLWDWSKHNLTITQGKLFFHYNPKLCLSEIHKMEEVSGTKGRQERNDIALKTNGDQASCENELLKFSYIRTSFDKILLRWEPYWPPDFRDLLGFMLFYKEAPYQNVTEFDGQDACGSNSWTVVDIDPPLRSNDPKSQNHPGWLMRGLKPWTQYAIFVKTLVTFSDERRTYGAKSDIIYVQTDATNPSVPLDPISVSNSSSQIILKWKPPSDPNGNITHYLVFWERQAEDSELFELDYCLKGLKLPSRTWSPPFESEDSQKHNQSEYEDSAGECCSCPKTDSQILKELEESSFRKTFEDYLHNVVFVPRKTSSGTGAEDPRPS

[20] = Tolerability / maximum tolerated dose in RIP-Tag2 mice; assay type: in vivo
FAK [21] = molecular target: FAK (Mus musculus, UniProt P34152); assay: Cellular mechanistic FAK inhibition, 4T1 cell lysates; assay type: cell-based; settings: read-out: OXA-11 IC50 (nM) for FAK, 4T1 mammary carcinoma cells
Chain of FAK (Mus musculus, UniProt P34152) (P34152 whole entry): as the sequence (P34152 whole entry, the tested form may be a part) above

TOV21G tumors [22] = assay: OXA-11 with cisplatin in TOV21G tumors in nude mice; assay type: in vivo; settings: cisplatin given alone, 5 mg/kg
[23] = cellular mechanistic IC50, TOV21G cells
[24] = TOV21G xenografts, 120 mg/kg daily

Chain of PYK2 (Q14289 whole entry): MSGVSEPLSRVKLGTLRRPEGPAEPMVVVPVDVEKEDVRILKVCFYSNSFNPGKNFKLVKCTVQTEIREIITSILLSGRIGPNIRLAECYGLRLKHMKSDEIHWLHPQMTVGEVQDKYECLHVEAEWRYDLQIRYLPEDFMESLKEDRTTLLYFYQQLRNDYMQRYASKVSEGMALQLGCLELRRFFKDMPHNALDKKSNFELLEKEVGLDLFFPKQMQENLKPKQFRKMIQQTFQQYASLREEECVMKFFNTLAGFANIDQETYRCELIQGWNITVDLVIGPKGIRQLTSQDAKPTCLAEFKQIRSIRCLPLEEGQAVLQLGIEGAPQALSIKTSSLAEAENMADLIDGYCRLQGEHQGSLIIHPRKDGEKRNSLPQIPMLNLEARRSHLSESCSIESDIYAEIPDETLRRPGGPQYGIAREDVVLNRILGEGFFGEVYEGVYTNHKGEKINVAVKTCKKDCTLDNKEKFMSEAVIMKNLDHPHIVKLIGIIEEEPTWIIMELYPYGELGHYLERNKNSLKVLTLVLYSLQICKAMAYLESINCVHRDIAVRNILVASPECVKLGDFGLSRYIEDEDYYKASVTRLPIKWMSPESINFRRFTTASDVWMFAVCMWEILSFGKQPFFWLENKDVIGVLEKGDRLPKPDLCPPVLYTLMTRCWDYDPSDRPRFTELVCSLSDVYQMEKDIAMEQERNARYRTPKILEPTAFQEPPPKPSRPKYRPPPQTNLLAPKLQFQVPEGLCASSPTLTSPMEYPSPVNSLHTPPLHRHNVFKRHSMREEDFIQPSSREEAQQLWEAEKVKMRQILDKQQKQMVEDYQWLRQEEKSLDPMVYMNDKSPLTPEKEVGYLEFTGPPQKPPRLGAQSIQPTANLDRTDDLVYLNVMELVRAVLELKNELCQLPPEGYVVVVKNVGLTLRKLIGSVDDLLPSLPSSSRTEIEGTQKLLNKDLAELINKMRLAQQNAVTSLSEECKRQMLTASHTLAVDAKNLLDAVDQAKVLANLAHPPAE

In the case of `CCOP(=O)(Cc1ccc(Nc2ncc(C(F)(F)F)c(Nc3ccc([C@H]4CC[C@H](N5CCN(C)CC5)CC4)c4c3C(=O)N(C)C4)n2)c(OC)c1)OCC` [OXA-11, diethyl (3-methoxy-4-{ [4-({2-methyl-7-[trans-4-(4-methylpiperazin-1-yl)cyclo-hexyl]-3-oxo-2,3-dihydro-1H-isoindol-4-yl}amino)-5-(tri-fluoromethyl)pyrimidin-2-yl]amino}benzyl) phosphonate], the “Fold selectivity for FAK over PYK2” value (PYK2; cell lysates) is reported as 8×, the “selectivity for FAK over PYK2” value (PYK2; [23]) is reported as “eightfold” and the IC50 (PYK2; read-out: OXA-11 IC50 (nM), PYK2, cellular mechanistic, cell lysates) is reported as 80 nM. The “Fold selectivity for FAK over KDR” value (KDR; cell lysates) was over 1000×, the “selectivity for FAK over KDR (VEGFR-2, FLK1)” value (KDR; [23]) was over 1000 fold and the IC50 (KDR; read-out: OXA-11 IC50 (nM), KDR, cellular mechanistic, cell lysates) was over 10000 nM. The “inhibition of MDA-MB-361 tumor growth over 3 weeks” value (MDA-MB-361 breast tumors; higher daily dose (120 mg/kg)) was 95%, the “inhibition of MDA-MB-361 tumor growth over 3 weeks” value (MDA-MB-361 breast tumors; lower daily dose (40 mg/kg)) was 60% and the “pFAK [Y397] activity in RIP-Tag2 tumors” value (pFAK [Y397] [1]) was “significantly reduced”. For the same compound, the “Fold selectivity for FAK over Aurora kinase B” value (Aurora kinase B; cell lysates) was over 1000×, the “selectivity for FAK over aurora kinase B (AURKB)” value (Aurora kinase B; [23]) was over 1000 fold and the IC50 (Aurora kinase B; read-out: OXA-11 IC50 (nM), Aurora kinase B, cellular mechanistic, cell lysates) was over 10000 nM. The EC50 (TOV21G cells [2]) was 9 nM, the “Fold selectivity for FAK (FAK)” value (FAK [3]) was 1× and the EC50 ([4]; TOV21G, OVCAR3, OVCAR5 and IGROV1 cells (high baseline pFAK [Y397])) was 0.3 to 14.5 nM. For the same compound, the EC50 ([4]; four other cell lines with lower baseline pFAK [Y397]) was over 100 nM, the “staining for pFAK [Y861] in RIP-Tag2 tumors” value (pFAK [Y861]; 2 h after one 20-mg/kg dose) was “reduced to nearly undetectable levels” and the “tissue half-life of OXA-11 inhibition of pFAK [Y861]” value (pFAK [Y861]; RIP-Tag2 liver sinusoids, single dose 20 mg/kg) was “about 4 h”. The “reduction of pFAK [Y861] staining in liver sinusoids” value (“reduction of pFAK [Y861] staining” below) (pFAK [Y861]; 1 h after single dose 20 mg/kg) was 79%, the “reduction of pFAK [Y861] staining” value (pFAK [Y861]; 4 h after single dose 20 mg/kg) was 57% and the “reduction of pFAK [Y861] staining” value (pFAK [Y861]; 6 h after single dose 20 mg/kg) was 35%. The IC50 (pFAK [Y397] [5]) was 0.8 nM, the “Fold selectivity for FAK over SRC” value (SRC; cell lysates) was over 1000× and the “selectivity for FAK over SRC” value (SRC; [23]) was over 1000 fold. For the same compound, the IC50 (SRC; read-out: OXA-11 IC50 (nM), SRC, cellular mechanistic, cell lysates) was over 10000 nM, the “inhibition of kinase in biochemical specificity screening” value (FAK [6]) was “more than 50%” and the “inhibition of tumor growth” value (TOV21G tumors [7]; [24]) was 77%. The “reduction in size of TOV21G tumors” value (TOV21G tumors [7]; nude mice, 20–120 mg/kg daily for 3 weeks) was 22–67%, the “Fold selectivity for FAK over Aurora kinase A” value (Aurora kinase A; cell lysates) was over 1000× and the “selectivity for FAK over aurora kinase A (AURKA)” value (Aurora kinase A; [23]) was over 1000 fold. The IC50 (Aurora kinase A; read-out: OXA-11 IC50 (nM), Aurora kinase A, cellular mechanistic, cell lysates) was over 10000 nM, the IC50 (FAK [8]) was 0.0012 nM and the “mice with liver metastases visible at autopsy” value ([9]; 17-week old RIP-Tag2 mice after treatment for 3 weeks) was 10%. For the same compound, the “size of liver micrometastases” value ([9]; RIP-Tag2 mice, 3 weeks treatment) was “about the same as in the vehicle group”, the dose-limiting toxicity [10] was “No dose-limiting toxicity” and the EC50 (IGROV1 cells [11]) was 0.3 nM. The IC50 (FAK [12]) was 18 nM, the EC50 (IGROV1 cells [13]) was 0.5 nM and the IC50 (FAK [14]) was 32 nM. The IC50 (FAK [15]) was 20 nM, the “staining for pFAK [Y397] in RIP-Tag2 tumors” value (pFAK [Y397] [16]) was “reduced to nearly undetectable levels” and the “pFAK [Y397] immunofluorescence in liver sinusoids, less than baseline” value (pFAK [Y397] [16]; RIP-Tag2 mice) was 86%. For the same compound, the “reduction of pFAK [Y397] at 24 h” value (pFAK [Y397] [17]; TOV21G tumors, single dose 80 or 120 mg/kg, plasma levels back to baseline) was “approximately 25%”, the “suppression of pFAK [Y397]” value (pFAK [Y397] [17]; [24]) was 61% and the EC50 (pFAK [Y397] [17]; read-out: pharmacodynamic EC50 of pFAK [Y397] inhibition, total OXA-11, TOV21G tumors in mice, 4, 8 and 24 h) was 102 nM. For the same compound, the EC50 (TOV21G cells [18]) was 31 nM, the IC50 (FAK [19]) was 84 nM and the “Fold selectivity for FAK over Insulin receptor” value (Insulin receptor; cell lysates) was over 1000×. The “selectivity for FAK over insulin receptor (IR, INSR)” value (Insulin receptor; [23]) was over 1000 fold, the IC50 (Insulin receptor; read-out: OXA-11 IC50 (nM), Insulin receptor, cellular mechanistic, cell lysates) was over 10000 nM and the tolerability ([20]; 40 or 60 mg/kg daily for at least 3 weeks) was “well tolerated”. The maximum tolerated dose ([20]; OXA-11 given with DC101) was 20 mg/kg, the tolerable dosing ([20]; daily) was 20 to 60 mg/kg and the IC50 (FAK [21]) was 8 nM. The “Fold selectivity for FAK over RSK1/2” value (RSK1/2; cell lysates) was 26×, the “selectivity for FAK over RSK1/2” value (RSK1/2; [23]) was 26 fold and the IC50 (RSK1/2; read-out: OXA-11 IC50 (nM), RSK1/2, cellular mechanistic, cell lysates) was 260 nM.

With `N.N.[Cl][Pt][Cl]` [cisplatin] the “effect on pFAK [Y397] in TOV21G-cell tumors” value (TOV21G tumors [22]) was “increased pFAK [Y397]”.
